Test results: ChEMBL document CHEMBL3120053, “Airborne antituberculosis activity of Eucalyptus citriodora essential oil” (J Nat Prod, 2014)
≈ marks a conversion by molar mass, not a printed value.

Columns and labels:
[1] = Partition coefficient, log K of the compound in n-hexane/methyl tert-butylether/acetonitrile 10:1:10 solvent system by HSCCC/EECCC analysis; format: physicochemical
Summary of the method: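 K values derived from volumetric measurements of the HSCCC run. Fraction collection began 1 h after loading at 4 min (6 mL) per fraction. Elution ran 5 h, then sweep elution and extrusion of the stationary phase for another 5 h, giving 160 TLC-monitored fractions.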

[2] = tested on: Mycobacterium tuberculosis; assay: Antimicrobial activity against Mycobacterium tuberculosis H37Rv assessed as growth inhibition by gaseous contact assay relative to control; format: functional
Summary of the method: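 Gaseous contact (microatmosphere) assay. Virulent pan-sensitive M.tb H37Rv (ATCC 27294) frozen stocks were diluted so 100 μL gave 200−400 colonies on Middlebrook 7H11 agar, then dried 4−5 h at room temperature. 5 μL of sample in EtOAc (100 mg/mL) went on a filter disk in the inverted lid (≈70 cm3 headspace). Plates were sealed, held at 37 °C, cfu counted at 21 days, and % inhibition calculated.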

[3] = tested on: Mycobacterium tuberculosis; assay: Antimicrobial activity against Mycobacterium tuberculosis H37Rv by BACTEC radiometric assay; format: functional

Structure (SMILES): CC12CCCCC1=CC(=O)CC2 (centres undefined)
- log K [1]: 1.55

Structure (SMILES): C[C@@H]1CC[C@@H](C(C)(C)O)C(O)C1 (some centres undefined)
- log K [1]: 0.87

Structure (SMILES): C=C(C)[C@@H]1CC[C@@H](C)C[C@H]1OC(C)=O
- log K [1]: 1.55

Structure (SMILES): CC(C)=CCC/C(C)=C/CC/C(C)=C/C=O
- log K [1]: 1.79

Structure (SMILES): C[C@@H]1CC[C@H]2[C@@H]1[C@H]1[C@@H](CC[C@]2(C)O)C1(C)C
- log K [1]: 1.55

Structure (SMILES): C[C@H]1CC[C@@H]2[C@H]1[C@@H]1[C@H](CC[C@]2(C)O)C1(C)C
- log K [1]: 1.18

Structure (SMILES): CC1(C)C[C@H]2[C@H]1CC[C@]1(C)CCC[C@@]2(O)C1
- log K [1]: 1.6

Structure (SMILES): C/C1=C\CC(C)(C)/C=C/C[C@@]2(C)O[C@@H]2CC1
- log K [1]: 1.55

Structure (SMILES): C=C1CCCC(C)(C)[C@H]2C=C(C)CC[C@@H]12
- log K [1]: 1.6

Structure (SMILES): CC1=CC[C@H]2C(C)=CC[C@@H](C(C)C)[C@@H]2C1
- log K [1]: 2.98

Structure (SMILES): CC1=CCC[C@]2(C)CC[C@@H](C(C)(C)O)C[C@@H]12
- log K [1]: 1.8

Structure (SMILES): CC1=C[C@H]2[C@H](C(C)C)CC[C@@H](C)[C@]2(O)CC1
- log K [1]: 1.8

Structure (SMILES): Cc1cc(C(C)(C)C)cc(C(C)(C)C)c1O
- log K [1]: 1.79

Structure (SMILES): C=C1CC[C@@H]2[C@H]([C@@H]3[C@H](C)CC[C@H]13)C2(C)C
- log K [1]: 2.98

Structure (SMILES): C=C(C)[C@H]1CC[C@H](C)C[C@H]1O (relative stereo)
- log K [1]: 0.82

Structure (SMILES): C=C(C)[C@H]1CC[C@@H](C)C[C@H]1O (relative stereo)
- log K [1]: 2.98

Structure (SMILES): CC1=C[C@@H]2C(=C(C)CC[C@H]2C(C)C)CC1 [(+)-DELTA-CADINENE]
- log K [1]: 2.98

Structure (SMILES): CC(C)=CCC[C@H](C)CC=O [(-)-CITRONELLAL]
- growth inhibition (GI) [2]: 18%
- log K [1]: 1.02

Structure (SMILES): CC1=CC[C@@H](C(C)(C)O)CC1 [ALPHA-TERPINEOL]
- log K [1]: 0.82

Structure (SMILES): C=C1CC/C=C(\C)CC[C@@H]2[C@@H]1CC2(C)C [BETA-CARYOPHYLLENE]
- log K [1]: 2.98

Structure (SMILES): C=C1CCC[C@]2(C)CC[C@@H](C(C)(C)O)C[C@@H]12 [BETA-EUDESMOL]
- log K [1]: 1.6

Structure (SMILES): C=C(C)[C@@H]1CC[C@@]2(C)CCCC(=C)[C@@H]2C1 [BETA-SELINENE]
- log K [1]: 1.79

Structure (SMILES): CC(C)=CCCC(C)CCO (centres undefined) [CITRONELLOL]
- MIC [3]: 64 µg/mL (≈ 410 µM)
- growth inhibition (GI) [2]: 100%
- log K [1]: 0.69

Structure (SMILES): CC(=O)OCCC(C)CCC=C(C)C (centres undefined) [CITRONELLYL ACETATE]
- log K [1]: 1.55

Structure (SMILES): CC12CCC(CC1)C(C)(C)O2 [EUCALYPTOL]
- growth inhibition (GI) [2]: 0%

Structure (SMILES): CC(C)=CCC/C(C)=C/CC/C(C)=C/CO [FARNESOL]
- MIC [3]: 8 µg/mL (≈ 36 µM)
- log K [1]: 1.79

Structure (SMILES): CC(C)=CCC/C(C)=C/CO [GERANIOL]
- MIC [3]: 64 µg/mL (≈ 415 µM)

Structure (SMILES): CC(C)=CCC/C(C)=C/CC/C(C)=C/CC/C(C)=C/CO [GERANYLGERANIOL]
- log K [1]: 1.6

Structure (SMILES): C[C@@H]1CC[C@@H]2[C@@H]1[C@H]1[C@@H](CC[C@@]2(C)O)C1(C)C [GLOBULOL]
- log K [1]: 1.79

Structure (SMILES): C=C(C)[C@@H]1CC[C@@H](C)C[C@H]1O [ISOPULEGOL]
- growth inhibition (GI) [2]: 64%
- log K [1]: 0.87

Structure (SMILES): C=CC(C)(O)CCC=C(C)C (centres undefined) [LINALOOL]
- log K [1]: 0.74

Structure (SMILES): CC(C)=CCC/C(C)=C\CO [NEROL]
- MIC [3]: 128 µg/mL (≈ 830 µM)

Structure (SMILES): C=C1CC[C@@H]2[C@H]([C@H]3[C@H]1CC[C@]3(C)O)C2(C)C [SPATHULENOL]
- log K [1]: 1.18

Structure (SMILES): CC1=C[C@@H]2[C@@H](CC1)[C@@](C)(O)CC[C@H]2C(C)C [T-CADINOL]
- log K [1]: 1.55
